# Publication PMC3115796 (The Journal of Cell Biology, 2011)
# “Also recorded” adds a separate entry of the source. Ends that are not written are not given here.
# Key:
# [1] = system: SLAIN2 C terminus / full-length CLIP-170; assay: GST-SLAIN2 pull-down of CLIPs and full-length CLIP-170; format: binding
# [2] = molecular target: T1, CLIPCG12 (both CAP-Gly domains of CLIP-170) (Homo sapiens, UniProt P30622); assay: ITC of SLAIN2c with double CAP-Gly construct of CLIP-170; format: binding
# T1 sequence (P30622 48-300): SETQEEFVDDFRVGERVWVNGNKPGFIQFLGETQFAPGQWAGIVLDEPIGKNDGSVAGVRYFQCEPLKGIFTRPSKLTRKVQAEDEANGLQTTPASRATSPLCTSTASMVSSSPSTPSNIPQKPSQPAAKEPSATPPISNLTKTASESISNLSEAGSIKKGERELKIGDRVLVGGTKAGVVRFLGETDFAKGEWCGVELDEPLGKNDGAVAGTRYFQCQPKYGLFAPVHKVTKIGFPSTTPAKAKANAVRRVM
# [3] = system: p150CG (CAP-Gly domain of dynactin large subunit p150^Glued); assay: ITC of SLAIN2c with CAP-Gly domain of p150Glued; format: binding, human; settings: ITC in PBS, 25°C
# [4] = molecular target: T2, CLIPCG1 (first CAP-Gly domain of CLIP-170) (Homo sapiens, UniProt P30622); assay: ITC of SLAIN2c with first CAP-Gly domain of CLIP-170; format: binding
# T2 sequence (P30622 56-128): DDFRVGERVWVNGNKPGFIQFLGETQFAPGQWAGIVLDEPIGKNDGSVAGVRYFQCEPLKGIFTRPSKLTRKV
# [5] = molecular target: T3, CLIPCG2 (second CAP-Gly domain of CLIP-170) (Homo sapiens, UniProt P30622); assay: ITC of SLAIN2c with second CAP-Gly domain of CLIP-170; format: binding
# T3 sequence (P30622 210-282): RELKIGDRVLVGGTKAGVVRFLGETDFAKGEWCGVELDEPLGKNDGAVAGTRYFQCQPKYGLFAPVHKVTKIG
# SLAIN2 in 3T3 cells = assay: siRNA knockdown in mouse 3T3 cells; format: cell-based; settings: siRNA 5 nM, 72 h
# Method in brief: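 Mouse Swiss 3T3 cells were cultured in 45% DME, 45% Ham's F10 and 10% FCS. Cells were blocked in interphase with 2 mM thymidine, added 1 d after transfection, for 2 d.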
substance,measurement,setting,value
GFP–CLIP-115: full-length rat CLIP-115 [reference compound],association with SLAIN2 C terminus,[1],associated with the SLAIN2 C terminus
GSMKDDSWKDGCY-OH [SLAIN2c],Kd (in words),[2],comparable
same,binding by ITC (in words),[3],only very weak binding; also recorded: more weakly than the two CAP-Gly domains of CLIP-170
same,Kd (in words),[4]; ITC,micromolar range
same,Kd (in words),[5]; ITC,micromolar range
SLAIN2 siRNA#2: siRNA target sequence 5′-CUCUAUAGAUAGUGAGUUA-3′ (chemistry not given here),depletion of SLAIN2,SLAIN2 in 3T3 cells,efficiently deplete SLAIN2
SLAIN2c-W576A (GSMKDDSAKDGCY),binding by ITC (in words),"[4]; ITC in PBS, 25°C",abrogates binding
same,binding by ITC (in words),"[5]; ITC in PBS, 25°C",abrogates binding
